3 compounds from ChEMBL document CHEMBL3739344, “A novel class of negative allosteric modulators of NMDA receptor function” (Bioorg Med Chem Lett, 2015) can be followed below.

≈ marks a conversion by molar mass, not a printed value. Calls of active or inactive are those of the source. No cut-off for these calls is given here.

The test system of series [1] is Primary neuron. Briefly: Neuroprotective activity in rat primary hippocampal neurons assessed as 100 uM NMDA and 30 uM glycine induced LDH release in media at 10 uM after 20 to 24 hrs by spectrophotometric analysis. The format is functional, cell-based. The method in brief: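 Rat hippocampal neurons were cultured 7–10 days in vitro at 37 °C. They were challenged for 1 h in Mg2+-free medium with 100 µM NMDA plus 30 µM glycine, then returned to normal medium. LDH in the supernatant was read spectrophotometrically 20–24 h later and expressed relative to vehicle-treated cells. Triplicates from 6 independent experiments.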

Series [2] addresses T1, Glutamate NMDA receptor; Grin1/Grin2a (Rattus norvegicus) (UniProt P35439+Q00959). Briefly: Noncompetitive negative allosteric modulation of rat GluN1a/GluN2A receptor expressed in Xenopus laevis oocytes assessed as suppression of 1000 uM glutamate and 30 uM glycine induced-current at 5 uM by voltage clamp recording method relative to control. The format is cell-based. The essentials:
(§1)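 Oocytes expressing GluN1 with GluN2A, 2B, 2C or 2D, two-electrode voltage clamp. Inhibition by 5 µM compound of currents evoked by 100 µM glutamate plus 30 µM glycine, compared with inhibition when glutamate was raised to 1000 µM or glycine to 300 µM. Mean ±SEM from 4–6 oocytes.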

The target of series [3] is T2, Glutamate NMDA receptor; Grin1/Grin2c (Rattus norvegicus) (UniProt P35439+Q00961). Briefly: Negative allosteric modulation of rat GluN1a/GluN2C receptor expressed in Xenopus laevis oocytes assessed as suppression of 100 uM glutamate and 30 uM glycine induced-current at -60 to +60 mV at 3 uM by voltage clamp recording method in absence of Mg2+. The format is cell-based. The method in brief: (§2)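 GluN1/GluN2C receptors in Xenopus oocytes, two-electrode voltage clamp in Mg2+-free solution. Currents evoked by maximally effective glutamate plus glycine, without and with 3 µM inhibitor, recorded at membrane potentials from −60 to +60 mV. Reversal potential taken from the current–voltage relationship (3rd-order polynomial fit). n = 5 oocytes, mean ±SEM.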

Series [4] addresses Glutamate NMDA receptor; Grin1/Grin2b (Rattus norvegicus, UniProt P35439+Q00960). Briefly: Negative allosteric modulation of rat GluN1a/GluN2B receptor expressed in Xenopus laevis oocytes assessed as suppression of 100 uM glutamate and 30 uM glycine induced-current by voltage clamp recording method. The class given is cell-based. The method in brief: (§3)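 Rat GluN1-1a cRNA co-injected with GluN2A, 2B, 2C or 2D cRNA into Xenopus oocytes; expression 1–3 days at 16–19 °C. Two-electrode voltage clamp. Currents evoked by 100 µM glutamate plus 30 µM glycine, alone and then with rising inhibitor concentrations. […] 4–17 oocytes from ≥2 frogs.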

Series [5] addresses T3, Ionotropic glutamate receptor NMDA 1/2D (Rattus norvegicus) (UniProt P35439+Q62645). Briefly: Noncompetitive negative allosteric modulation of rat GluN1a/GluN2D receptor expressed in Xenopus laevis oocytes assessed as suppression of 100 uM glutamate and 300 uM glycine induced-current at 5 uM by voltage clamp recording method relative to control. The class given is cell-based. The method in brief: as §1

Series [6] concerns the target T2, Glutamate NMDA receptor; Grin1/Grin2c (Rattus norvegicus). Briefly: Noncompetitive negative allosteric modulation of rat GluN1a/GluN2C receptor expressed in Xenopus laevis oocytes assessed as suppression of 1000 uM glutamate and 30 uM glycine induced-current at 5 uM by voltage clamp recording method relative to control. The class given is cell-based. The method in brief: as §1

For series [7] the target is unchanged. Briefly: Negative allosteric modulation of rat GluN1a/GluN2C receptor expressed in Xenopus laevis oocytes assessed as suppression of 100 uM glutamate and 30 uM glycine induced-current at saturating compound level by voltage clamp recording method. The class given is cell-based. The essentials: as §3
Series [8] concerns the target T1, Glutamate NMDA receptor; Grin1/Grin2a (Rattus norvegicus). Briefly: Negative allosteric modulation of rat GluN1a/GluN2A receptor expressed in Xenopus laevis oocytes assessed as suppression of 100 uM glutamate and 30 uM glycine induced-current at saturating compound level by voltage clamp recording method. The class given is cell-based. The essentials:
as §3

Series [9] concerns Primary neuron. Briefly: Neuroprotective activity in rat primary hippocampal neurons assessed as 100 uM NMDA and 30 uM glycine induced LDH release in media at 30 uM after 20 to 24 hrs by spectrophotometric analysis. The class given is functional, cell-based. The essentials:
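Primary rat hippocampal neurons kept 7–10 days in vitro at 37 °C. Challenged for 1 h with Mg2+-free medium containing 100 µM NMDA plus 30 µM glycine, with or without […], then returned to normal medium. LDH activity in the supernatant read spectrophotometrically 20–24 h later and expressed relative to vehicle-treated cells. Triplicates from 6 independent experiments.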

Series [10] concerns the target Glutamate NMDA receptor; Grin1/Grin2a (Rattus norvegicus, UniProt P35439+Q00959). Briefly: Negative allosteric modulation of rat GluN1a/GluN2A receptor expressed in Xenopus laevis oocytes assessed as suppression of 100 uM glutamate and 30 uM glycine glycine induced-current by voltage clamp recording method. The class given is cell-based. The essentials:
as §3

Series [11] in a line: Solubility of compound in TEVC electrophysiological solution at 3.25 to 100 uM by nephelometric method. The class given is physicochemical. The essentials:
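Nephelometry measuring forward light scattering of each compound at 3.25–100 µM in TEVC recording solution. Maximum solubility taken as the intersection point of a linear segmental regression. Mean of n = 2 in quadruplicate.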

Series [12] addresses Glutamate NMDA receptor (Rattus norvegicus) (UniProt P35439+Q00959+Q00960+Q00961+Q62645+Q8VHN2+Q9R1M7). Briefly: Negative allosteric modulation of NMDA receptor in rat cerebellar granule cells assessed as suppression of 100 uM glutamate and 30 uM glycine induced-current at 30 uM cotreated with 100 uM NMDA and 50 uM glycine by patch clamp recording method. The method in brief: (§4)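 Primary cerebellar granule cell cultures from P6–8 rats, whole-cell patch clamp at a holding potential of −70 mV. NMDA receptor currents evoked by 100 µM NMDA plus 30 µM glycine (50 µM glycine in the example trace), with the inhibitor co-applied at various concentrations. Steady-state inhibition averaged over n = 5 cells and fitted with the Hill equation.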

The target in series [13] is T4, Glutamate NMDA receptor; Grin1/Grin2b (Rattus norvegicus) (UniProt P35439+Q00960). Briefly: Noncompetitive negative allosteric modulation of rat GluN1a/GluN2B receptor expressed in Xenopus laevis oocytes assessed as suppression of 1000 uM glutamate and 30 uM glycine induced-current at 5 uM by voltage clamp recording method relative to control. The format is cell-based. The method in brief:
as §1

For series [14], the target named is Ionotropic glutamate receptor NMDA 1/2D (Rattus norvegicus, UniProt P35439+Q62645). Briefly: Negative allosteric modulation of rat GluN1a/GluN2D receptor expressed in Xenopus laevis oocytes assessed as suppression of 100 uM glutamate and 30 uM glycine induced-current by voltage clamp recording method. The class given is cell-based. The essentials:
as §3

The target in series [15] is Glutamate NMDA receptor. Briefly: Negative allosteric modulation of NMDA receptor in rat cerebellar granule cells assessed as suppression of 100 uM glutamate and 30 uM glycine induced-current cotreated with 100 uM NMDA and 50 uM glycine by patch clamp recording method. The essentials: as §4
Series [16] deals with Glutamate NMDA receptor; Grin1/Grin2c (Rattus norvegicus, UniProt P35439+Q00961). Briefly: Negative allosteric modulation of rat GluN1a/GluN2C receptor expressed in Xenopus laevis oocytes assessed as suppression of 100 uM glutamate and 30 uM glycine induced-current by voltage clamp recording method. The class given is cell-based. The essentials:
as §3

The target of series [17] is T4, Glutamate NMDA receptor; Grin1/Grin2b (Rattus norvegicus). Briefly: Negative allosteric modulation of rat GluN1a/GluN2B receptor expressed in Xenopus laevis oocytes assessed as suppression of 100 uM glutamate and 30 uM glycine induced-current at saturating compound level by voltage clamp recording method. The format is cell-based. The method in brief: as §3
Series [18] has as its target T2, Glutamate NMDA receptor; Grin1/Grin2c (Rattus norvegicus). Briefly: Voltage-independent negative allosteric modulation of rat GluN1a/GluN2C receptor expressed in Xenopus laevis oocytes assessed as mean reverse potential of 100 uM glutamate and 30 uM glycine induced-current at -60 to +60 mV at 3 uM by voltage clamp recording method in absence of Mg2+ (Rvb=-13+/-0.6 mV). The format is cell-based. The essentials:
as §2

In series [19] the target is T3, Ionotropic glutamate receptor NMDA 1/2D (Rattus norvegicus). Briefly: Noncompetitive negative allosteric modulation of rat GluN1a/GluN2D receptor expressed in Xenopus laevis oocytes assessed as suppression of 1000 uM glutamate and 30 uM glycine induced-current at 5 uM by voltage clamp recording method relative to control. The class given is cell-based. The method in brief: as §1

The target is the same in series [20]. Briefly: Negative allosteric modulation of rat GluN1a/GluN2D receptor expressed in Xenopus laevis oocytes assessed as suppression of 100 uM glutamate and 30 uM glycine induced-current at saturating compound level by voltage clamp recording method. The format is cell-based. The essentials:
as §3

In series [21] the target is T2, Glutamate NMDA receptor; Grin1/Grin2c (Rattus norvegicus). Briefly: Noncompetitive negative allosteric modulation of rat GluN1a/GluN2C receptor expressed in Xenopus laevis oocytes assessed as suppression of 100 uM glutamate and 300 uM glycine induced-current at 5 uM by voltage clamp recording method relative to control. The class given is cell-based. The essentials: as §1

The target of series [22] is T4, Glutamate NMDA receptor; Grin1/Grin2b (Rattus norvegicus). Briefly: Noncompetitive negative allosteric modulation of rat GluN1a/GluN2B receptor expressed in Xenopus laevis oocytes assessed as suppression of 100 uM glutamate and 300 uM glycine induced-current at 5 uM by voltage clamp recording method relative to control. The class given is cell-based. The essentials:
as §1

The target in series [23] is T1, Glutamate NMDA receptor; Grin1/Grin2a (Rattus norvegicus). Briefly: Noncompetitive negative allosteric modulation of rat GluN1a/GluN2A receptor expressed in Xenopus laevis oocytes assessed as suppression of 100 uM glutamate and 300 uM glycine induced-current at 5 uM by voltage clamp recording method relative to control. The format is cell-based. The method in brief: as §1

The species named for series [24] is Rattus norvegicus. Briefly: Selectivity ratio of IC50 for rat GluN1a/GluN2A receptor expressed in Xenopus laevis oocytes to IC50 for rat GluN1a/GluN2D receptor expressed in Xenopus laevis oocytes. The class given is cell-based.

Turning to `C[C@]12N[C@H](Cc3ccccc31)c1ccccc12`, the result in series [1] was Active.
With `CCOC(=O)c1c(NC(=O)CC2SC(N)=NC2=O)sc2c1CCC(C)C2` (racemic), the inhibition result in series [2], in series [3], in series [5], in series [6], in series [12] and in series [13] was “Active” in each case. The inhibition entry in series [19], in series [21], in series [22] and in series [23] was “Active” throughout. For the same compound, the 50% inhibitory concentration (IC50) in series [4] came out at 2.2 µM; in series [10] it was 0.9 µM; in series [14], 400 nM; in series [15], 3.4 µM; in [16], 700 nM. The inhibition in [7] was found to be 80%; in series [8] it was 88%; in series [17] it was 70%; in [20] it was 76%. Further, the outcome in [9] was Active. The kinetic solubility in series [11] was found to be 43 µM (≈ 17 µg/mL). Also, in series [18], the Activity was -11.9 mV.
Turning to `CCOC(=O)c1c(NC(=O)CC2SC(=N)NC2=O)sc2c1CCSC2` (racemic), the Ratio IC50 in series [24] was determined as 7. For the same compound, the IC50 in [4] worked out at 12.2 µM; in series [10] it was 6.2 µM; in series [14], 800 nM; in series [16], 800 nM. In addition, the inhibition in series [7] stood at 88%; in series [8] it was 82%; in series [17] it was 78%; in [20], 84%.
